Results on one compound are retold here after ChEMBL document CHEMBL4196173, “Stabilized β-Hairpin Peptide Inhibits Insulin Degrading Enzyme” (J Med Chem, 2018).

Series [1] concerns Mus musculus. In words: Anti-diabetic activity in DIO C57BL/6J mouse model assessed as reduction in glucose levels at 80 mg/kg, ip administered 30 min prior to glucose stimulation […] by GTT. It is filed as functional, organism-based.
The target in series [2] is Insulin-degrading enzyme (Homo sapiens) (UniProt P14735). In words: Inhibition of IDE (unknown origin)-mediated FITC-insulin degradation in rat skeletal muscle cells at 100 uM after 10 mins at 310 K by DAPI-staining based fluorescent inverted microscopic imaging analysis. It is filed as cell-based. In outline: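 Rat skeletal muscle cells on coverslips were given 100 nM wild-type IDE and 100 μM peptide for 10 min at 310 K, then FITC-insulin for a further 10 min. Cells were washed, fixed in 4% paraformaldehyde, stained with DAPI and imaged by fluorescent inverted microscopy. Repeated three times.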
Sequence of Insulin-degrading enzyme (Homo sapiens) (P14735 whole entry): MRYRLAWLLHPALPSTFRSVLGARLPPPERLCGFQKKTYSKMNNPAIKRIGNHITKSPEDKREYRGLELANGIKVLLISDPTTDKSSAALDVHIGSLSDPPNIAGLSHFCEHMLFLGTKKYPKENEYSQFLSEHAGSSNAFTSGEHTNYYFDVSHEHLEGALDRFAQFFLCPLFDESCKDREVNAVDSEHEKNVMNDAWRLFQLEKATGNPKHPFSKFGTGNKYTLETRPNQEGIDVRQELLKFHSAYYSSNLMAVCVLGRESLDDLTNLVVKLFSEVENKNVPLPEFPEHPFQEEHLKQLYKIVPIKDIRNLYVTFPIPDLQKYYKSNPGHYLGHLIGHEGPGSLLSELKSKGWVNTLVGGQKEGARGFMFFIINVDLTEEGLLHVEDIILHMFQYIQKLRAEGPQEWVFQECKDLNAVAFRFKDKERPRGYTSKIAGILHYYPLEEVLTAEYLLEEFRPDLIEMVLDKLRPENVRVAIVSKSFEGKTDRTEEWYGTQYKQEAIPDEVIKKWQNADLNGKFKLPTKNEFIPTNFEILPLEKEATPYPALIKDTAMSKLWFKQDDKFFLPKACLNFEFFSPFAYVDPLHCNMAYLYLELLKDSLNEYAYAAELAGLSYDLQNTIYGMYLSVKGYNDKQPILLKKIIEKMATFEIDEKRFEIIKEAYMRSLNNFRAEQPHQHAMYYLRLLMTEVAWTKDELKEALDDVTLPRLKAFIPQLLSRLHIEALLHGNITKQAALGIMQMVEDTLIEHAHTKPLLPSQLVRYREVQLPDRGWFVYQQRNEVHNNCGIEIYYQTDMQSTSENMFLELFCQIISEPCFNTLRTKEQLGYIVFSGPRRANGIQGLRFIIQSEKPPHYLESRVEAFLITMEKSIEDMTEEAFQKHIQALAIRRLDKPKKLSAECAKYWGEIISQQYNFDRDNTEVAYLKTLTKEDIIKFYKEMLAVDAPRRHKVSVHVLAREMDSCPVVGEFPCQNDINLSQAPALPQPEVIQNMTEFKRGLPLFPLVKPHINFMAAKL

In series [3] the test system is Mus musculus. In words: Induction of insulin levels in lean C57BL/6J mouse at 80 mg/kg, ip after 30 to 120 mins post injection by ELISA. It is filed as functional, organism-based. In outline:
(§1)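 Male lean C57BL/6J mice received 80 mg kg−1 i.p. (n = 5) or PBS. At 30 or 120 min, heparinized blood was taken from tail or eye socket and spun to plasma. Insulin (5 μL plasma), C-peptide, glucagon, beta-endorphin and TNF alpha (10 μL each) were measured by ultrasensitive ELISA. Mean ± SEM, two-tailed t test.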
Background: In an ELISA, binding on a coated surface is turned into a signal by an enzyme label.

Series [4] concerns Mus musculus. Kind of series: Toxicity in lean C57BL/6J mouse assessed as behavioral changes at 80 mg/kg, ip. It is filed as organism-based. The note with it: in vivo. In outline:
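Male lean C57BL/6J mice (13–15 weeks) received 80 mg kg−1 i.p. or PBS vehicle (n = 6 each). Behaviour and body weight were monitored.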

Series [5] deals with Insulin-degrading enzyme (Homo sapiens) (UniProt P14735). Kind of series: Inhibition of IDE (unknown origin) assessed as potentiation of insulin-induced AKT phosphorylation in rat skeletal muscle cells at 100 uM preincubated up to 12 hrs followed by insulin addition and measured after 10 mins by Western blot analysis. It is filed as cell-based. In outline: (§2)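 Rat skeletal muscle cells were treated with 100 nM IDE plus peptide, for 10 min or at time points up to 24 h with 100 μM. Insulin (10 nM) was then added for 10 min. RIPA lysates were run on 10% SDS-PAGE and blotted for pAKT and AKT with GAPDH as loading control. Densitometry on three regions, two-tailed t test.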
Background: Immunoblotting shows a protein as a band on a membrane.

In series [6] the test system is Mus musculus. In words: Effect on glucose levels in lean C57BL/6J mouse at 80 mg/kg, ip administered 30 min prior to glucose stimulation measured up to 120 min […]. It is filed as ADME, organism-based. The note with it: in vivo.
For series [7], the system named is Mus musculus. Kind of series: Effect on basal c-peptide levels in lean C57BL/6J mouse at 80 mg/kg, ip after 30 to 120 mins post injection by ELISA. Type of series: ADME, organism-based. The note with it: in vivo. Put shortly: as §1
The test system of a further series is HeLa. In words: Cytotoxicity against human HeLa cells assessed as reduction in cell viability at <300 uM after 24 hrs at 310 K by MTT assay. It is filed as cell-based. Put shortly:
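HeLa cells were grown overnight in DMEM with 10% FBS, then exposed to serial dilutions starting at 300 μM in medium with 5% FBS for 24 h at 310 K under 5% CO2. MTT was added for a further 4 h and formazan absorbance read at 490 nm. Three independent experiments in duplicate.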

Series [8] is described as follows: Hemolytic activity against mouse RBC at 300 uM after 1 hr at 310 K. Type of series: ADME, cell-based, Erythrocyte. The note with it: mouse red blood cells (erythrocytes), read-out: Activity. Put shortly:
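Fresh mouse red cells were washed six times and suspended at 1 × 10^8 cells/mL in PBS. Peptides at 2.3–300 μM were added for 1 h at 310 K. After centrifugation, hemoglobin in the supernatant was read at 576 nm. PBS served as 0% and 0.1% Triton X-100 as 100% lysis. Three independent experiments in duplicate.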

Series [9] is described as follows: Drug uptake in brain parenchyma of lean C57BL/6J mouse at 40 mg/kg, iv using cy5-labeled compound by two-photon microscopic analysis. The note with it: in vivo.
A short description of series [10]: Drug uptake in human HeLa cells at 5 uM using FITC-labeled compound after 2 hrs at 310 K by DAPI-staining based confocal microscopy. Type of series: ADME, cell-based.
A further series deals with T1, Insulin-degrading enzyme (Mus musculus, UniProt Q9JHR7).
T1 sequence (Q9JHR7 whole entry): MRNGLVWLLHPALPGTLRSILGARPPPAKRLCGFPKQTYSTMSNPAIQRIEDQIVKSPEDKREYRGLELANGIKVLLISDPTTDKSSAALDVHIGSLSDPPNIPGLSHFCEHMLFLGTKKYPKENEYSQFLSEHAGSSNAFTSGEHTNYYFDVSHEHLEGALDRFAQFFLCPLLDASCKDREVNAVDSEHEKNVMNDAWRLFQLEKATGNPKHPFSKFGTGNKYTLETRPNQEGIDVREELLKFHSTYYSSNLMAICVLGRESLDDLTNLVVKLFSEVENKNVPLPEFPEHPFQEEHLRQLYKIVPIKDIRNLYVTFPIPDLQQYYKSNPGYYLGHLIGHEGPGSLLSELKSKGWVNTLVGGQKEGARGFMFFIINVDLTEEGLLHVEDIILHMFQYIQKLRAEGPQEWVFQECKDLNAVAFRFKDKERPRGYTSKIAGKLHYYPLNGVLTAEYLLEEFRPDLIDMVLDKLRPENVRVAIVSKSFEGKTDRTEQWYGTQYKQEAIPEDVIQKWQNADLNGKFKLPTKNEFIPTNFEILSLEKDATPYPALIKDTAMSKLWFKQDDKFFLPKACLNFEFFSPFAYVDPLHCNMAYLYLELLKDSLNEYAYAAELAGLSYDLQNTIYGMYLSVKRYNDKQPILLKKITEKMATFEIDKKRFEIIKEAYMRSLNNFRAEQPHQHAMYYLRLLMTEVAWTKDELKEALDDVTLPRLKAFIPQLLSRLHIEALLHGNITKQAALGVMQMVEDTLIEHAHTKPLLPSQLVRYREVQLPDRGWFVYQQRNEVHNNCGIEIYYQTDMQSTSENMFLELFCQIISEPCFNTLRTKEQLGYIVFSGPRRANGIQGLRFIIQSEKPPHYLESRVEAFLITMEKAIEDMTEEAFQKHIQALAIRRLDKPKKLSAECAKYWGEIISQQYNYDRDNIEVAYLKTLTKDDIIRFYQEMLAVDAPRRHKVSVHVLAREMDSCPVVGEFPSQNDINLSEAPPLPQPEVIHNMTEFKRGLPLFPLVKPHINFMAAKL
Kind of series: Inhibition of mouse His-tagged IDE (42 to 1019 residues) using fluorophore/quencher-tagged RPPGFSAFK(Dnp)-OH peptide as substrate preincubated for 10 mins followed by substrate addition measured over 5 mins by TR-FRET assay. For orientation: TR-FRET usually uses a lanthanide donor and a delayed reading to cut background.

In series [11] the test system is Mus musculus. Kind of series: Hypoglycemic activity in lean C57BL/6J mouse at 80 mg/kg, ip administered 30 min prior to insulin injection measured up to 75 mins post insulin injection by ITT. Type of series: functional, organism-based. Put shortly:
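Lean male mice were fasted 6 h, then given 80 mg kg−1 i.p. or PBS (n = 6) 30 min before subcutaneous insulin (0.25 U kg−1 in saline). Tail blood glucose was read at −30 to 75 min. Mean ± SEM, two-tailed t test, repeated three times.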

Series [12] addresses Insulin-degrading enzyme (Homo sapiens) (UniProt P14735). In words: Inhibition of IDE (unknown origin) assessed as potentiation of insulin-induced AKT phosphorylation in rat skeletal muscle cells at 100 uM preincubated for 10 mins followed insulin addition measured by Western blot analysis. It is filed as cell-based. Put shortly:
as §2

Activity calls are given as the source filed them. The calls are words filed in the database; no cut-off is given here.

Broadly, the IC50 is the concentration that gives 50% inhibition. Turning to `CC(=O)N[C@@H](CCC(=O)O)C(=O)N[C@@H](Cc1c[nH]c2ccccc12)C(=O)N[C@@H](CCCNC(=N)N)C(=O)N[C@@H](Cc1ccccc1)C(=O)N[C@H]1CC(=O)NC[C@@H](C(=O)N[C@@H](CC(C)C)C(=O)N[C@@H](Cc2ccc(O)cc2)C(=O)N[C@@H](CC(C)C)C(=O)N[C@H](C(=O)N[C@@H](CS)C(=O)NCC(N)=O)C(C)C)NC(=O)[C@H](CCC(=O)O)NC(=O)[C@@H]2CCCN2C(=O)[C@H]2CCCN2C(=O)CNC1=O`, the result with Mus musculus [1], in the series with Mus musculus [3] and in the series with Mus musculus [11] was Active. Also, the inhibition entry in [2], in series [5] and in series [12] was “Active” throughout. For the same compound, the Activity result with Mus musculus [4], in the series on Mus musculus [6], with Mus musculus [7] and with HeLa was “Non-Toxic” each time. The hemolysis at 1 h, 300 µM in series [8] is under 10%. Further, the Drug uptake entry in series [9] is “Not Active”; in series [10], “Active”. This compound displayed an IC50 against Insulin-degrading enzyme of 22 nM.
